Assay [1] in a line: Inhibition of Clostridioides difficile-specific DNA adenine methyltransferase PDB 7RFM using 5'-CGA TTC AAA AAG TCC CAA G-3' and 3'-GCT AAG TTT TTC AGG GTT C-5' as substrate and SAM as cosubstrate preincubated for 5 mins followed by substrate and cosubstrate addition and measured after 3 mins by MTase-Glo assay. The method, boiled down: (§1)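 Then 2.5 μM 19-bp dsDNA and 40 μM SAM were added, 3 min at ~22 °C, TFA quench (0.1%). Luminescent SAH readout against a serially diluted SAH standard curve; IC50 and Hill slope reported.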

Assay [2] in a line: Binding affinity to Clostridioides difficile-specific DNA adenine methyltransferase PDB 7RFM by MicroCal PEAQ ITC analysis. Put shortly: (§2)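 CamA (pXC2184 construct) in 325 mM NaCl, 20 mM Tris–HCl pH 7.5, 0.5 mM TCEP, 10% DMSO at 25 °C; 200–900 μM compound titrated into 20–60 μM protein (0.2 μL initial injection then 18 × 2 μL; reverse titration for poorly soluble compounds). Data fitted to a one-site model with offset subtracted to obtain K_D.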
On the technique in general: ITC needs no label: the signal is the heat of the interaction.

The nature of assay [3]: Inhibition of Clostridioides difficile-specific DNA adenine methyltransferase mediated methylation using 5'-CGA TTC AAA AAG TCC CAA G-3' and 3'-GCT AAG TTT TTC AGG GTT C-5' as substrate and SAM as cosubstrate preincubated for 5 mins followed by substrate and cosubstrate addition and measured after 3 mins by MTase glo assay.
Assay [4] in a line: Binding affinity to Clostridioides difficile-specific DNA adenine methyltransferase by MicroCal PEAQ-ITC instrument analysis.
In assay [5] the test system is Clostridioides difficile. Briefly: Inhibition of Clostridioides difficile-specific DNA adenine methyltransferase mediated methylation using 5'-CGA TTC AAA AAG TCC CAA G-3' and 3'-GCT AAG TTT TTC AGG GTT C-5' as substrate and SAM as cosubstrate at 1 to 10 uM preincubated for 5 mins followed by substrate and cosubstrate addition and measured after 3 mins by MTase glo assay. Particulars: dose 1-10 µM, time 8.0 min.

In assay [6] the test system is Clostridioides difficile. Briefly: Binding affinity to Clostridioides difficile-specific DNA adenine methyltransferase assessed as change in enthalpy by MicroCal PEAQ-ITC instrument analysis. Put shortly: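 Test compound (200–900 μM) titrated into CamA (20–60 μM) at 25 °C in 325 mM NaCl, 20 mM Tris–HCl pH 7.5, 0.5 mM TCEP, 10% DMSO; 0.2 μL initial plus 18 × 2 μL injections. Reverse titration used for poorly soluble compounds. Data fitted to a one-site model with offset subtracted; K_D, ΔH, −TΔS and ΔG derived from the fit.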

Assay [7] concerns the target Histone-lysine N-methyltransferase, H3 lysine-79 specific (Homo sapiens) (UniProt Q8TEK3). Briefly: Inhibition of human DOT1L using oligonucleosome as substrate and 3H-SAM as cosubstrate at 10 uM pretreated with compound for 20 mins in presence of oligonucleosome followed by cosubstrate addition and measured after 1 hr. To be noted: time 80.0 min. Put shortly:
(§3)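 Enzymes (DOT1L 1 nM; EZH2, G9a, PRMT1 5 nM) mixed with substrate (0.05 mg/mL oligonucleosomes for DOT1L; 0.05 mg/mL core histone for EZH2; 5 μM H3 1–21 peptide for G9a; 5 μM H4 for PRMT1). Compound (10 μM) added for 20 min at room temperature, then 1 μM ³H-SAM for 1 h at 30 °C; filter-paper read-out. Triplicates, mean ± SD.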

The target in assay [8] is T1, Histone-lysine N-methyltransferase EHMT2 (Homo sapiens) (UniProt Q96KQ7).
T1 sequence (whole entry): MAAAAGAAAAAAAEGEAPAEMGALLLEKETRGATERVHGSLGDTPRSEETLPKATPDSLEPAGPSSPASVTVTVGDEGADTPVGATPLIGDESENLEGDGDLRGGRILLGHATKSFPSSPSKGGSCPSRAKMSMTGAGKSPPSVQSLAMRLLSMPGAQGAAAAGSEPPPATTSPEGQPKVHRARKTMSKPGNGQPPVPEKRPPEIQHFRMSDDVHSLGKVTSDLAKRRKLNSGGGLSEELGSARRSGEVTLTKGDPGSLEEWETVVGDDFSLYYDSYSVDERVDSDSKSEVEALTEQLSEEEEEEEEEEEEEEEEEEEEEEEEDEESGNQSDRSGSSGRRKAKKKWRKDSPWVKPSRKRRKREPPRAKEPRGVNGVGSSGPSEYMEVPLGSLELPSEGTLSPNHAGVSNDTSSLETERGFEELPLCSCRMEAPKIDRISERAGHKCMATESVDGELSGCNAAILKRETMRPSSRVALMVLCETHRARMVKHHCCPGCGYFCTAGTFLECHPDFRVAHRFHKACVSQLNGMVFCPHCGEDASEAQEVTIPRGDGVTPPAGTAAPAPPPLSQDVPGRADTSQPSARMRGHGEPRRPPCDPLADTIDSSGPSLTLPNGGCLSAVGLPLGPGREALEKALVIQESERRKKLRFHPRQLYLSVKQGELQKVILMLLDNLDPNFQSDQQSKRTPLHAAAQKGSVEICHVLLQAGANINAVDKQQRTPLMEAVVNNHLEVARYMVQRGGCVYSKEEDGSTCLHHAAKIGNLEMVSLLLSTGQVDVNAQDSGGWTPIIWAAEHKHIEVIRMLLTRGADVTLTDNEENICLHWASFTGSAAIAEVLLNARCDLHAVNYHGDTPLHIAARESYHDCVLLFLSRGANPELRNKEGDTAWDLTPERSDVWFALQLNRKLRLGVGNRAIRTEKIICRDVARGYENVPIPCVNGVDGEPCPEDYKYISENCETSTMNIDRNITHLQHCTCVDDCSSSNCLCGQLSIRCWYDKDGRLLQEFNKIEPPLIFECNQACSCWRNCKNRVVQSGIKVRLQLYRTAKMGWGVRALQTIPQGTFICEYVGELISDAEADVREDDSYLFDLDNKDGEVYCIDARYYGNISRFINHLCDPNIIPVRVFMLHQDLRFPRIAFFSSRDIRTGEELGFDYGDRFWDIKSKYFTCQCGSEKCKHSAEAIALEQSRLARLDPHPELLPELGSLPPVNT
Briefly: Inhibition of human G9a (913 to 1193 residues) expressed in Escherichia coli BL21 (DE3)-gold cells using histone H3 (1 to 21 residues) as substrate and 3H-SAM as cosubstrate at 10 uM pretreated with compound for 20 mins in presence of histone H3 (1 to 21 residues) followed by cosubstrate addition and measured after 1 hr. To be noted: time 80.0 min. The method, boiled down:
as §3

Assay [9] has as its target Protein arginine N-methyltransferase 1 (Homo sapiens) (UniProt Q99873). Briefly: Inhibition of PRMT1 (unknown origin) using histone H4 as substrate and 3H-SAM as cosubstrate at 10 uM pretreated with compound for 20 mins in presence of histone H4 followed by cosubstrate addition and measured after 1 hr. To be noted: time 80.0 min. Put shortly: as §3
Assay [10] deals with Clostridioides difficile. Briefly: Inhibition of Clostridioides difficile-specific DNA adenine methyltransferase using 5'-CGA TTC AAA AAG TCC CAA G-3' and 3'-GCT AAG TTT TTC AGG GTT C-5' as substrate and SAM as cosubstrate at 50 uM preincubated for 5 mins followed by substrate and cosubstrate addition and measured after 3 mins by MTase-Glo assay. To be noted: time 8.0 min.

Assay [11] can be described thus: Inhibition of Clostridioides difficile-specific DNA adenine methyltransferase PDB 7RFL using 5'-CGA TTC AAA AAG TCC CAA G-3' and 3'-GCT AAG TTT TTC AGG GTT C-5' as substrate and SAM as cosubstrate preincubated for 5 mins followed by substrate and cosubstrate addition and measured after 3 mins by MTase-Glo assay. Put shortly:
as §1

Assay [12] can be described thus: Binding affinity to Clostridioides difficile-specific DNA adenine methyltransferase PDB 7RFL by MicroCal PEAQ ITC analysis. The method, boiled down: as §2

SMILES strings stand for the structures. Active and inactive are the calls of the source. The calls are words filed in the database; no cut-off is given here.

Sequence of Protein arginine N-methyltransferase 1 (Homo sapiens) (Q99873 whole entry, looked up): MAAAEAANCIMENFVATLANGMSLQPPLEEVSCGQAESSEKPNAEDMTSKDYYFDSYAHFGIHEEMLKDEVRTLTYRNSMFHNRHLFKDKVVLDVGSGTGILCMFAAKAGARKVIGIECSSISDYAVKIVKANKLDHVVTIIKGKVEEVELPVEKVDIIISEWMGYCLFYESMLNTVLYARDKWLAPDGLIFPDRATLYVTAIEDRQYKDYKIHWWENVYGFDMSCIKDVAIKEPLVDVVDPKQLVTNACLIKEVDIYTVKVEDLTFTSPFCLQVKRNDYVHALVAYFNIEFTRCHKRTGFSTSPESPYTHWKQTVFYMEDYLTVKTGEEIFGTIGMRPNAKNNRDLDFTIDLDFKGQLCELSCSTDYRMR
Sequence of Histone-lysine N-methyltransferase, H3 lysine-79 specific (Homo sapiens) (Q8TEK3 whole entry, looked up): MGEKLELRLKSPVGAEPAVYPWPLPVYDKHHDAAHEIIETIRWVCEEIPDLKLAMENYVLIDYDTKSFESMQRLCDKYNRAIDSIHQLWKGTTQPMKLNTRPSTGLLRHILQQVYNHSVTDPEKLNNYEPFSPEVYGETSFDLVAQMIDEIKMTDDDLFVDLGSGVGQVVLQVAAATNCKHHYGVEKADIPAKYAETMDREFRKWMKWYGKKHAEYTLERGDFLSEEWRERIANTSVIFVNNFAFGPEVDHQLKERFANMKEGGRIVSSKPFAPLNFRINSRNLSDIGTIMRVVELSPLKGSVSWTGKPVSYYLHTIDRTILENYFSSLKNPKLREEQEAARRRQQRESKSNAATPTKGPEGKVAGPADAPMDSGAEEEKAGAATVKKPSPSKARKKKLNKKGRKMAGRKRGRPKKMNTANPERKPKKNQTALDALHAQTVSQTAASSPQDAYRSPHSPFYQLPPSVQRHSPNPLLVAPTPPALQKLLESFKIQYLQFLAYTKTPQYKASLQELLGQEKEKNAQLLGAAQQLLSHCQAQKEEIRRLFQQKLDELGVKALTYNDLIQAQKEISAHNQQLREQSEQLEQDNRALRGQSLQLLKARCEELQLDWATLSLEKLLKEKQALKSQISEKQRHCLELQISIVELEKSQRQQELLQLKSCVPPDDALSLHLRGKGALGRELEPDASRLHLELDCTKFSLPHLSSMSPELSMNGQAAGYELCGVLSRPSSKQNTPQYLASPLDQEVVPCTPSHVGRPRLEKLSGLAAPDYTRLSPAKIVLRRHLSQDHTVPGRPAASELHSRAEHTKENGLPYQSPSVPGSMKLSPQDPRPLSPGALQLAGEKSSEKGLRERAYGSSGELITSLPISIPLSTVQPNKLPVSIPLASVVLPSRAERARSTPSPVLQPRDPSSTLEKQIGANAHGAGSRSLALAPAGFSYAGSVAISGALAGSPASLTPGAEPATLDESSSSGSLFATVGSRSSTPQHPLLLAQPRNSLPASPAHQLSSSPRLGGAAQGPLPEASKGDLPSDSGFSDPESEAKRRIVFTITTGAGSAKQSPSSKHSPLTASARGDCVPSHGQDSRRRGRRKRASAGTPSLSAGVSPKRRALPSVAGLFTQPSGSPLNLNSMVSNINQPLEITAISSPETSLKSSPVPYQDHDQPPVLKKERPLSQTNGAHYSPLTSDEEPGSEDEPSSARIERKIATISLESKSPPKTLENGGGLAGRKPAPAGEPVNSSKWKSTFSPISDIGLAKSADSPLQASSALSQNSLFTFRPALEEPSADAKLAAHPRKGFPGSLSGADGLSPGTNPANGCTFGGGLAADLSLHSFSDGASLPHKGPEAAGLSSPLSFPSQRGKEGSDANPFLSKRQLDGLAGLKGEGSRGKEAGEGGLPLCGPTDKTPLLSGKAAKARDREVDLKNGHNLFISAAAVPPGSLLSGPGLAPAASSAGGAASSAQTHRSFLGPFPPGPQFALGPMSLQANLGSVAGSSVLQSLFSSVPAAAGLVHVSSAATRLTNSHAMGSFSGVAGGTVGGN

Consider `CC(C)N(CCCNC(=O)Nc1ccc(C(C)(C)C)cc1)C[C@H]1O[C@@H](n2ccc3c(N)ncnc32)[C@H](O)[C@@H]1O`, for which inhibition in assay [1] was half-maximal at 43 µM (IC50). The same compound yielded a Kd in assay [2] of 18 µM. As for `CC(C)(C)OC(=O)N1CCC(CNc2ncnc3c2ncn3[C@@H]2O[C@H](CO)[C@@H](O)[C@H]2O)CC1`, in [3], the IC50 worked out at 2 µM. The compound further had a Kd in assay [4] of 1.1 µM. For `Nc1ccc(CCCNc2ncnc3c2ncn3[C@@H]2O[C@H](CO)[C@@H](O)[C@H]2O)cc1` the same measures were 1.4 µM and 1.5 µM.

For `OC[C@H]1O[C@@H](n2cnc3c(NCCCCc4ccccc4)ncnc32)[C@H](O)[C@@H]1O`, in [3], the IC50 worked out at 1.6 µM. Also, the Kd in assay [4] was found to be 1.6 µM. As to `CC(C)(C)OC(=O)NCCC1CCN(c2ncnc3c2ncn3[C@@H]2O[C@H](CO)[C@@H](O)[C@H]2O)CC1`, in assay [5], the inhibition result was “inactive”. `OC[C@H]1O[C@@H](n2cnc3c(NCCCCCc4ccccc4)ncnc32)[C@H](O)[C@@H]1O` displayed an IC50 in [3] of 1.3 µM. The same compound gave a Kd in assay [4] of 1.3 µM. The compound `OC[C@H]1O[C@@H](n2cnc3c(NCCCC4CCNCC4)ncnc32)[C@H](O)[C@@H]1O` came in with an IC50 in assay [3] of 3.8 µM.

Turning to `Nc1ccc(CNc2ncnc3c2ncn3[C@@H]2O[C@H](CO)[C@@H](O)[C@H]2O)cc1`, in assay [6], the deltaH is -12.2 kcal/mol. In assay [3], this compound showed a half-maximal inhibitory concentration (IC50) of 10 µM. Binding in assay [4] was put at a Kd of 14 µM. Consider `OC[C@H]1O[C@@H](n2cnc3c(NCCc4ccccc4)ncnc32)[C@H](O)[C@@H]1O`, for which it took 2.5 µM to reach half-maximal inhibition in assay [3] (IC50). For the same compound, in assay [4], the Kd was found to be 2.9 µM.

In [3], `OC[C@H]1O[C@@H](n2cnc3c(NCc4ccccc4)ncnc32)[C@H](O)[C@@H]1O` [N6-BENZYLADENOSINE] showed an IC50 of 15 µM. In assay [4], this compound yielded a Kd of 13 µM. With `OC[C@H]1O[C@@H](n2cnc3c(N[C@H]4CCc5ccccc54)ncnc32)[C@H](O)[C@@H]1O`, it took 43 µM to reach half-maximal inhibition in assay [3] (IC50). This compound came in with a Kd in assay [4] of 49 µM. As to `Nc1ncnc2c1ncn2[C@@H]1O[C@H](CSCC[C@H](N)C(=O)O)[C@@H](O)[C@H]1O`, the inhibition result in [7], in [8] and in assay [9] was “Active” throughout. In [4], `Nc1ccc(CCNc2ncnc3c2ncn3[C@@H]2O[C@H](CO)[C@@H](O)[C@H]2O)cc1` gave a Kd of 18 µM. For `OC[C@H]1O[C@@H](n2cnc3c(NCCCc4ccccc4)ncnc32)[C@H](O)[C@@H]1O`, the IC50 in assay [3] worked out at 0.7 µM. In assay [4], this compound registered an equilibrium dissociation constant (Kd) of 0.5 µM. As for `CC(C)N(CCCNC(=O)Nc1ccc(C(C)(C)C)cc1)C[C@H]1O[C@@H](n2cc(Br)c3c(N)ncnc32)[C@H](O)[C@@H]1O`, the inhibition result in [10] was “Active”. In addition, 4.7 µM corresponded to half-maximal inhibition in [11] (IC50). The Kd in assay [12] worked out at 6.3 µM. As to `CC(C)(C)OC(=O)N1CCC2(CCN(c3ncnc4c3ncn4[C@@H]3O[C@H](CO)[C@@H](O)[C@H]3O)CC2)C1`, in assay [5], the inhibition entry was “inactive”. As for `OC[C@H]1O[C@@H](n2cnc3c(NCc4ccc(O)cc4)ncnc32)[C@H](O)[C@@H]1O`, the IC50 in [3] was 4.8 µM. In addition, in assay [4], the Kd worked out at 5.3 µM.

Broadly, the IC50 is the concentration at which inhibition is half-maximal. Higher therefore signals weaker potency. As a reminder, the Kd is the constant that tells how readily two partners part at equilibrium. Higher therefore signals lower affinity.

The record behind these values is ChEMBL document CHEMBL5316295, “Systematic Design of Adenosine Analogs as Inhibitors of a Clostridioides difficile-Specific DNA Adenine Methyltransferase Required for Normal Sporulation and Persistence” (J Med Chem, 2023).
